Screening results from PubChem.
IDH1 R132H inh – blocks human IDH1 R132H reductase activity; O75874; diaphorase/resazurin fluorescence, 60 min; inhibition, % at 10 µM; 70,000 compounds, 0.18% hits; in the data active = inhibition above about 34%; inconclusive = no clear call, values can overlap the other calls; inactive = below about 11%
Target sequence (O75874 whole entry R132H): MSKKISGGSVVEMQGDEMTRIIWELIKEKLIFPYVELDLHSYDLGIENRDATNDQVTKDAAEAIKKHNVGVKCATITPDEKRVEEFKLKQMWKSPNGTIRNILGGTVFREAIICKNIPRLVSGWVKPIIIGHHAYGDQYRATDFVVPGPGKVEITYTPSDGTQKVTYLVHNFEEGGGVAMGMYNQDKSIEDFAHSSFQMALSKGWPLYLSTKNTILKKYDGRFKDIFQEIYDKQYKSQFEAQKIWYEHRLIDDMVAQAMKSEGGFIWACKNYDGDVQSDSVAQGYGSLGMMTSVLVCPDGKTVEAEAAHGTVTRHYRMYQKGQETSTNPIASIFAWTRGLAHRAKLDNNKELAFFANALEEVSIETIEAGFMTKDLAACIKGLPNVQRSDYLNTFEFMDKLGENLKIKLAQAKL
T cruzi growth-1 – blocks T. cruzi growth in NIH3T3 culture | T. cruzi beta-gal in NIH3T3, GalScreen luminescence, 90 h | inhibition, % at 8.34 µM | 77,000 compounds, 5.9% hits | AID 624255;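 active = mean inhibition above about 93%, with at least 55% of replicates each passing it, limit read from the data, passing the limit was not always enough; inconclusive = only one of those two conditions holds; inactive = neither condition holds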
KDM4C inh – KDM4C (human) demethylase inhibition; Q9H3R0; GST-KDM4C 2-372, H3K9me3 peptide, LANCE TR-FRET; inhibition, % at 12.5 µM; 96,000 compounds, 0.15% hits; AID 720574;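 active = mean replicate inhibition above about 25%, with at least 55% of replicates also reaching it, limit read from the data, passing the limit was not always enough; inconclusive = only one of those two conditions met; inactive = neither condition met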
Target sequence (Q9H3R0 2-372 limits assumed): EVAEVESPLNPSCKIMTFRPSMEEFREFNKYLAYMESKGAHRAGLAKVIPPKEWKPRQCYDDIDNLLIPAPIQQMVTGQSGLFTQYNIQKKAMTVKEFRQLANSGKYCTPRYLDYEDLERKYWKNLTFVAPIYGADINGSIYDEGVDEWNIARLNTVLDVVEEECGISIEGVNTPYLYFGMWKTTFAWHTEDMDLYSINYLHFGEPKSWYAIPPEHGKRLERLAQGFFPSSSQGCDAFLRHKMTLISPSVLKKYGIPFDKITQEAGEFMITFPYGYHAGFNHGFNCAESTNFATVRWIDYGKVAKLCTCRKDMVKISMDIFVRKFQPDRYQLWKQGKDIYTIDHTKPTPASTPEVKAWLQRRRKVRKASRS
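Compound: one test concentration per compound; Material: GST-GASC-1 enzyme fragment 2-372; Amount: GASC-1 enzyme at 10 nM final in reaction; Also added: H3K9me3 peptide substrate, Fe(II), 2-oxoglutarate; Technique: LANCE TR-FRET; Times: 30 min demethylation and 1 h detection at room temperature.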
T cruzi growth-2 – inhibitors of T. cruzi proliferation; AID 651739; inhibition, % at 8.35 µM; shares compounds with T cruzi growth-1; T. cruzi beta-gal in NIH3T3, GalScreen luminescence, 90 h; 5,600 compounds, 72% hits;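 active = mean replicate inhibition above about 95% and at least 55% of replicates individually reaching it, limit read from the data; inconclusive = only one of the two criteria is met; inactive = neither criterion is met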
T cruzi growth-3 – inhibitors of T. cruzi proliferation. shares compounds with T cruzi growth-1. T. cruzi beta-gal in NIH3T3, GalScreen luminescence, 90 h. inhibition, % at 2.09 µM. 5,600 compounds, 21% hits. AID 651740;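 active = mean inhibition above about 95%, with at least 55% of replicates also reaching it, limit read from the data; inconclusive = meets just one of the two conditions; inactive = meets neither condition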
NIH3T3 tox – kills mouse NIH/3T3 fibroblasts; shares compounds with T cruzi growth-1; NIH/3T3 viability, CellTiter-Glo ATP luminescence, 90 h; cytotoxicity (signal decrease), % at 8.35 µM; 5,600 compounds, 14% hits; AID 651742;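 active = mean signal decrease across replicates above about 35% based on untreated-well scatter, with enough replicates individually passing, limit read from the data; inconclusive = no rule stated though some were filed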
3T3 cytotox 2 – kills mouse NIH/3T3 fibroblasts. inhibition, % at 24.9 µM. shares compounds with T cruzi growth-1. 5,600 compounds, 56% hits. NIH/3T3 viability, CellTiter-Glo ATP luminescence, 90 h;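 active = mean loss of cell viability signal at or above a set limit, and enough replicates individually reaching it; inconclusive = meets only the mean limit or only the replicate share; inactive = meets neither condition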
Large screens that a line does not name were inactive (follow-up assays come after a bar, where shown). The sample as a whole holds a higher share of hits than the screen did.

COCC(=O)N(C)C[C@@H]1Oc2ncc(-c3ccccc3C)cc2C(=O)N([C@H](C)CO)C[C@@H]1C	none
CCc1csc(N2[C@H](C#N)[C@H](c3ccc(-c4cccc(F)c4)cc3)[C@@H]2CO)n1	none (no result: IDH1 R132H inh)
COCC(=O)N1CCCCN2[C@H](CO)[C@@H](c3ccc(-c4cccc(C)c4)cc3)[C@H]2C1	none (no result: IDH1 R132H inh)
C[C@@H]1CN([C@@H](C)CO)C(=O)c2cc(N(C)C)ccc2O[C@H]1CN(C)CC1CCCCC1	T cruzi growth-1 102 | T cruzi growth-2 inactive | T cruzi growth-3 inactive | NIH3T3 tox inactive | 3T3 cytotox 2 inactive
COc1ccc(NC(=O)Nc2ccc3c(c2)C(=O)N([C@H](C)CO)C[C@H](C)[C@H](CN(C)Cc2ccc4c(c2)OCO4)OCCCC[C@H](C)O3)cc1	T cruzi growth-1 inconclusive | T cruzi growth-2 98 | T cruzi growth-3 99 | NIH3T3 tox inactive | 3T3 cytotox 2 103
CN1c2ccc(-c3ccc(C#N)cc3)cc2[C@@H]2[C@@H](CCN2C(=O)CC2CC2)[C@H]1CO	T cruzi growth-1 104 (no result: IDH1 R132H inh) | T cruzi growth-2 106 | T cruzi growth-3 inactive | NIH3T3 tox inactive | 3T3 cytotox 2 41
O=C([C@@H]1[C@@H](CO)[C@@H]2Cn3c(cccc3=O)[C@H]1N2C(=O)CC1CC1)N1CCc2ccccc2C1	none (no result: IDH1 R132H inh, T cruzi growth-1)
C[C@@H]1CN([C@@H](C)CO)C(=O)c2cc(NC(=O)Nc3cccc4ccccc34)ccc2O[C@@H](C)CCCCO[C@H]1CN(C)Cc1ccc(C(F)(F)F)cc1	T cruzi growth-1 inconclusive | T cruzi growth-2 109 | T cruzi growth-3 117 | NIH3T3 tox inactive | 3T3 cytotox 2 inactive
O=C(C1CCC1)N1CC(=O)N2[C@H](CO)[C@@H](c3ccc(C#Cc4cccc(F)c4)cc3)[C@@H]2C1	none (no result: IDH1 R132H inh, T cruzi growth-1)
CO[C@H]1CC[C@H]2CCOc3c(C#N)cccc3C(=O)N(C)[C@H](C)C(=O)N(C)C[C@@H]1O2	none
C[C@@H](NC(=O)C[C@H]1CC[C@H]2[C@@H](COC[C@H](O)CN2C(=O)Nc2ccccc2)O1)c1ccccc1	none (no result: IDH1 R132H inh)
COCC(=O)N(C)C[C@@H]1Oc2cc(C#Cc3ccccc3)ccc2S(=O)(=O)N([C@@H](C)CO)C[C@H]1C	T cruzi growth-1 inconclusive | T cruzi growth-2 inactive | T cruzi growth-3 inactive | NIH3T3 tox inactive | 3T3 cytotox 2 inactive
COc1ccc(N(C(=O)C2CCCCC2)S(=O)(=O)c2cc(OC)ccc2OC)cc1	none (no result: T cruzi growth-1, KDM4C inh)
COc1ccc(-c2nnc(SCC(=O)Nc3cccc(C(C)=O)c3)n2-c2ccccc2)cc1	none (no result: T cruzi growth-1, KDM4C inh)
C=CCn1c2ccccc2n2nc(CCC(=O)O)c(=O)nc12	none (no result: T cruzi growth-1, KDM4C inh)
CCCNC(=O)N(C)C[C@@H]1Oc2cc(C#Cc3cccc(F)c3)ccc2S(=O)(=O)N([C@@H](C)CO)C[C@@H]1C	T cruzi growth-1 117 | T cruzi growth-2 110 | T cruzi growth-3 inactive | NIH3T3 tox inactive | 3T3 cytotox 2 83
COc1ccc2c3c(n(C)c2c1)[C@@H](CO)N(Cc1cc(F)ccc1F)CC31CCN(C(=O)C2CC2)CC1	none (no result: IDH1 R132H inh, T cruzi growth-1)
O=C(Nc1ccc(Cl)cc1)N[C@@H]1CC[C@H](CCn2cc(Cc3ccccc3)nn2)O[C@H]1CO	none
C[C@H](CO)N1C[C@H](C)[C@H](CN(C)Cc2ccc(-c3ccccc3)cc2)Oc2c(NS(=O)(=O)c3cccs3)cccc2C1=O	T cruzi growth-1 97 | T cruzi growth-2 inactive | T cruzi growth-3 inactive | NIH3T3 tox inactive | 3T3 cytotox 2 inactive
C[C@@H]1CN([C@H](C)CO)C(=O)c2ccccc2-c2ccccc2CO[C@@H]1CN(C)S(=O)(=O)c1ccc(C(F)(F)F)cc1	none (no result: IDH1 R132H inh)
C[C@H]1CCCCO[C@@H](CN(C)C(=O)Nc2ccc(C(F)(F)F)cc2)[C@@H](C)CN([C@@H](C)CO)C(=O)c2cc(NS(=O)(=O)c3ccc(Cl)cc3)ccc2O1	none (no result: IDH1 R132H inh)
C[C@H](CO)N1C[C@H](C)[C@H](CN(C)S(=O)(=O)c2ccc(F)cc2)Oc2ncc(C#Cc3ccc(C(F)(F)F)cc3)cc2C1=O	T cruzi growth-1 111.9 | T cruzi growth-2 104.5 | T cruzi growth-3 102.9 | NIH3T3 tox inactive | 3T3 cytotox 2 35.4
COc1ccc(CN(C)C[C@@H]2Oc3ccc(NS(=O)(=O)c4cn(C)cn4)cc3CC(=O)N([C@@H](C)CO)C[C@H]2C)cc1	none
COCC(=O)N1CC[C@@H]2[C@H]1c1cc(-c3ccc(C#N)cc3)ccc1N[C@@H]2CO	T cruzi growth-1 114 (no result: IDH1 R132H inh) | T cruzi growth-2 100 | T cruzi growth-3 inactive | NIH3T3 tox inactive | 3T3 cytotox 2 inactive
N#Cc1ccc(-c2ccc3c(c2)[C@@H]2[C@@H](CCN2C(=O)C2CCCC2)[C@@H](CO)N3)cc1	none (no result: IDH1 R132H inh, T cruzi growth-1)
O=C(CSc1nc2c(c(C(F)(F)F)n1)CCc1ccccc1-2)Nc1c(F)cc(F)cc1Br	none (no result: T cruzi growth-1, KDM4C inh)
C[C@@H]1CN([C@H](C)CO)S(=O)(=O)c2ccc(C3=CCCC3)cc2O[C@@H]1CN(C)C(=O)Nc1ccc2c(c1)OCO2	none
C[C@H](CO)N1C[C@H](C)[C@H](CN(C)C(=O)C2CCCCC2)OCCCC[C@H](C)Oc2ccc(NS(=O)(=O)c3cccs3)cc2C1=O	T cruzi growth-1 115 | T cruzi growth-2 inactive | T cruzi growth-3 inactive | NIH3T3 tox inactive | 3T3 cytotox 2 inactive
O=S(=O)(N[C@H]1CC[C@H](CCn2cc(C3(O)CCCC3)nn2)O[C@H]1CO)c1ccc(F)cc1	none
C[C@@H]1CCCCO[C@@H](CN(C)Cc2ccccc2)[C@H](C)CN([C@H](C)CO)C(=O)c2cc(NC(=O)Nc3ccccc3)ccc2O1	T cruzi growth-1 103 | T cruzi growth-2 106 | T cruzi growth-3 inactive | NIH3T3 tox inactive | 3T3 cytotox 2 105
C[C@@H]1CN([C@H](C)CO)C(=O)c2cc(NC(=O)C3CC3)ccc2O[C@@H]1CN(C)Cc1ccc(-c2ccccc2)cc1	none
Cc1ccccc1S(=O)(=O)N(C)C[C@@H]1OCc2ccccc2-c2ccccc2C(=O)N([C@@H](C)CO)C[C@H]1C	none (no result: IDH1 R132H inh)
C[C@H]1CN([C@@H](C)CO)C(=O)c2cc(NS(=O)(=O)c3ccc(F)cc3)ccc2O[C@@H]1CN(C)Cc1ccc(C(F)(F)F)cc1	none (no result: IDH1 R132H inh)
C[C@@H]1CN([C@H](C)CO)C(=O)Cc2cc(NS(=O)(=O)c3ccc(Cl)cc3)ccc2O[C@H]1CN(C)Cc1ccccc1	T cruzi growth-1 100 | T cruzi growth-2 110 | T cruzi growth-3 103 | NIH3T3 tox inactive | 3T3 cytotox 2 inactive
COc1cccc(S(=O)(=O)N(C)C[C@@H]2Oc3cc(C4=CCCC4)ccc3S(=O)(=O)N([C@H](C)CO)C[C@@H]2C)c1	T cruzi growth-1 107 | T cruzi growth-2 104 | T cruzi growth-3 inactive | NIH3T3 tox inactive | 3T3 cytotox 2 27
CN(C)CC(=O)N1[C@@H]2c3ccc(-c4cccnc4)c(=O)n3C[C@H]1[C@H](CO)[C@H]2C(=O)NC1CCCC1	none (no result: IDH1 R132H inh, T cruzi growth-1)
C[C@@H]1CN([C@@H](C)CO)S(=O)(=O)c2ccc(C#CCC3CCCC3)cc2O[C@@H]1CN(C)C(=O)CN(C)C	none
Cc1ccc(-n2c(SCC(=O)Nc3sc4c(c3C#N)CCCC4)nnc2-c2ccccc2)cc1	none (no result: T cruzi growth-1, KDM4C inh)
COc1ccccc1S(=O)(=O)N(C)C[C@@H]1OCc2ccccc2-c2c(n(C)c3ccccc23)C(=O)N([C@H](C)CO)C[C@@H]1C	none (no result: IDH1 R132H inh)
